# Reference: the RNAGym collection of RNA variant scans (doi:10.1126/science.aae0568)
# Fewer inactive variants are shown than the library holds.
# B1: tRNA (parent)
# chain: GUUCCGUUGGCGUAAUGGUAACGCGUCUCCCUCCUAAGGAGAAGACUGCGGGUUCGAGUCCCGUACGGAACG
# Variants of: B1
# Assay: yeast fitness relative to wild type (ratio to wild type); higher = fitter; tRNA-Arg(CCU), competitive growth, 37 C, YPD
# Outline: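 Variants of the tRNA-Arg(CCU) gene, chemically synthesised with a 3% per-site mutation rate at 69 sites, were placed at the native genomic locus in Saccharomyces cerevisiae. The pooled strains were competed in YPD at 37°C for 24 hours in six parallel replicates. Gene amplicons from the start population and from each end population were read by 100-nucleotide paired-end sequencing. Darwinian fitness relative to wild type came from changes in genotype frequencies; genotypes needed ≥ 100 starting reads, and estimates < 0.5 were set to 0.5.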
row,Variant,yeast fitness
1,GCUCCGUUGGCGUAAUGGUAACGCGUCACCCUCCUAAGGAGACGACUGCGGGUUCGCGUCCAGUACGGAACG,0.572
2,GCCCCGUUGGCGUAAUGGUAAUGCGUCUCCCUCUUAAGGAGAAGACUGCGGGUUCGAGUCCCGUACGGAACG,≤ 0.5
3,GGUCCGUUGGCGUAUUGGUAACGCGUCUCCCUCCUAAGGAGAAGACUGCGGGUUCGAGUCCCGUACGGAACG,0.75
4,GGUCCGUUGGCGUAGUGGUAACGCGUCUCCCUCCUAAGGAGAAGACUGCGGGUUCGAGUCCCGUACGGAACG,0.812
5,GCUCCGUUGGCGUAAUGGCAACGCGUCUCCCUCCUAAGGAGAAGACUGCGGGUUCGAGACCCGUACGGAACG,0.582
6,GCUCCGUUGGCGCAAUGGUAAGGCGACUCCUUCCUAAGGAGCAGACUGCCGGUUCGAGUCCCGAAUGCAACG,≤ 0.5
7,GCUCCGUUGGCGUAAUGGUAACGCGUCUCCCUCCUAAGGAGAAGACAGCGGGUUCGAGUCCCGUACGGAGCG,1.15
8,GCUCCGAUGGCGUAAUGGUAACGCGUCUCCCUCUUAAGGAGAACACUGCGGGUUCGAGUCCCGUACGGAACG,≤ 0.5
9,GGUCCGUUGGCGUAAUGGUGACGCGUCUCCCUCCUAAGGAGAAGAAUGCGGGUUCGAGUCCCGUACGGAACG,0.618
10,GGUCCGUUGGCGUCAUGGUAACGCGUCUCUCUCCUAAGGAGAAGACUGCGGGUGAGAGUCCCGUACGGAACG,≤ 0.5
11,GCUCCGUUGGCGUAAUGGGAACGCGUCUCCCUCCUAAGGAGAAGACUGCGGGUUCGAGUCCCGUACGGCACG,0.543
12,GCUCCGUUGGCGUAACGGUAAAGCGUCUCCCUCCAAAGGAGAAGCCUGCGGGUUCGAGUCCCGUACGGAACG,≤ 0.5
13,GCUCCGUUGGCGUAAUGGAAACGUGUCUCCCUCCUAAAGAGAAGACUGCGGGUCCGAGUCCCGUAAGGAACG,≤ 0.5
14,GCCCCGUUGGCGUAAUGGUAACGCCUGUCCCUCCUAAGGAGAAGACUGCGGGUUCGAGUCCCGUACGGAACG,≤ 0.5
15,GCUCCGUGGGCGUAAUGGUAACAGGUCUCCCUCCUAAGGAGAAAACUGCGGGUUCGAGUCCCGUACGGAACG,≤ 0.5
16,GGUCCGUUGGCGUCAUGGUAACGCGUCUCCCUCCUAAGGAGCAGACUGCGGGUUCGAGUCCCGUACGGAACG,≤ 0.5
17,GGUCCGUUGGCGUAUUGGUAACGGGUCUCCCUCCUAAGGAGAAGACUGCGGGAUCGAGUCCCGAACGGAACG,≤ 0.5
18,GCUCCGUUGGCGUAAUGGUAACGCGUCUCCCUCCUAAGGAGAAGACAGCGGGAUCGAGUCCCGUACGGAACG,≤ 0.5
19,GCUCCGUAGGCGUAAUGGUAACGCGUCUCCCUCCUAACGAGAAGACUGCGGGUUCGAGUACCGUACGGAACG,≤ 0.5
20,GCUCCGUUGGCGUAAUGGUAACGCGUCUCCCUCCAAAGGAGAAGACUGCGGGUUAGAGUCCCGUAAGGAACG,0.521
21,GCUCCGUUGGCGUAAUGGUAACGCGUCUCCCUCCUAAGGAGAAGACCGCGGGUUCGAGUCCCGUACCGAACG,0.719
22,GCUCCGUUGGCGUAAUGGUAACGCGUCUCCCUCCUAAGGAGAAGACAGCGGGUUCGAGUCCCGUACGGAACG,0.982
23,GGUCCGUUGGCGUAUUGGUAACGCGUCUCCCUCCUAAGGAGAAGACUGCGGGUUCGAGUCCAGUACGGAACG,0.613
24,GCUCCGUUGGCGUAAUGGAAACGCGACUACCUCCUAAGGAGAAGAGUGCGGGUACGAGUCCCGUACGGAACG,≤ 0.5
25,GGUCCGUUGGCGUCAUGGUAACGCGUCUCCCUCCUAAGGAGCAGACUGUGGGUUCGAGUCCCGUCCGGAACG,≤ 0.5

row,Variant,yeast fitness
1,GCUCCGAUGGCGUAAUGGUAACGAGUCUCCCUCCUAGGGAGUAGACUCCGGGUACGAGUCCCGUACGGAACG,≤ 0.5
2,GCUCCGUUGGCGUAAUGGUAACGCGCCUCCCUCCUAAGGAGAAGACUGCGGGUUAGAGUCCCGUACGGAACG,0.732
3,GCUCCGUUGGCGUAAUGGUAACGCGUCUCCCUCCAAAGGAGAAGACUGCGGGUUCGAGUACCGUACGGAACG,≤ 0.5
4,GCCCCGUUGGCGUAAUGGUAACGCGUCUCCCUCUUAAGGAGAAGACUGCGGGUUCGAGUCCCGUACGGAACG,0.571
5,GCUCCGUUGGCGUAAAGGUAACGCGUCUCCCUCCUAAGGAGAAGACUGUGGGUUCGAGUCCCGUCCGGCACG,≤ 0.5
6,GCCCCGUUGGCGUAAUGGUAACGCGUCUCCCUCCUAAGGAGAAGGCUGCGGGUUCGAGUCACGUACGGAACG,≤ 0.5
7,GCUCCGUUGGCGCAAUGGUAACGCGUCUCCCUCCUAAGGAGAAGACUGCGGGUUCGAGUCGCGUACGGAACG,≤ 0.5
8,GCGCCGUUGGCGUAAUGAUAACGCGUCUCCCUCCUAAGGAGAAGACUGCGGGUUCGAGUCCCGUUCGGAACG,≤ 0.5
9,GGUCCGUUGGCGUUAUGGUAAGGCGUCUCGCUCCUAAGGAGAAGACUGCGGGUUCGAAUCCCGUACGGAACG,≤ 0.5
10,GCUCCGUUGGCGUAAUGGCAACGCGUCUCCCUCCUAAGGAGAAGACUGCGGGUACGAGUCCCGUACGGCACG,≤ 0.5
11,GGUCCGUUGGCGUAAUGGUAACGCGUCUCCCUCCUAAGGAGAAGACUGCGGGUUCGAGUCCCGUACGGAACG,0.994
12,GCUCCGGUGGCGUAAUGGUAACGCGUCUCCCACCUAAGGAGAAGACUGCGGGUUCGAGACCCGUACGGAACG,0.501
13,GCUCCGUUGGCGAAAUGGUAACGCGUCUCCCUCCUAAGCAGAAGACUGCGGGUUCGAGUGCCGUACGGAACG,≤ 0.5
14,GCUCCGUUGGCGUAAUGGUAACGCGUCUCCCUCCCAAGGAGAAGACUGCGGGUUCGAGUCCCGUACGGAACG,0.829
15,GGUCCGUUGGCGUAAUGGUCACGCAUCUCCCUCCUAAGGAGAAGACUGCGGGUUCGAGUCCCGUACGGCACG,≤ 0.5
16,GGUCCGUUGGCGUAAUGGUCACGCGUUUCCCUCCUAAGGAGAAGAAUGCGGGUUCGAGUCCCGUACGGAACG,0.614
17,GCUCCGUUGGCGCAAUGGUAACGCGUCUCCCUCCUAAAGAGAAGACUGCGGGUUCGAGUCCCGUACGGAACG,0.596
18,GCUCCGUUGGCGUAAUGGUAACGCGUCUCCCGCCUAAGGAGAAGACUGCGGGUUCGAGUCCCGUACGGAACG,0.674
19,GCUCCGUUGGCGUAAUGGUAACGCGUCUCCCUCCGAAGGCGAAGACUGCGGGUUCGAGUCCCGUACGGAACG,0.587
20,GCUCCGUUGGCGUAAUGGUAACGCGGCUCCCUCCUAAGGAGAAGACUGCGGGUUCGAGUCCCGUACGGAACG,0.997
21,GCUCCGUUGGCGAAAUGGUAACGCGUCUCCCUCCUAAGGAGAAGACUGCGGGUUCGAGUCUCGUACGGAACG,≤ 0.5
22,GCUCCGUUGGCGUAAUGGUAACGCGUCUCCCUCCUAAGGAGAAGACUGCGGGUUCGAGUCCCGGAAGGAACG,≤ 0.5
23,GCUCCGUUGGCGUAAUGGUAACGCGUCACCCUCCUAAGGAGAAGACUGCGGAUUCGAGUCCCGUACGGAACG,≤ 0.5
24,GCUCCGUUGGCGUAAAGGUAACGCGUCUCCCUCCUAAGGAGAAGACUGCGGGUUCGAGUCCCGUACCGAACG,0.644
25,GCUCCGUUGGCGUAAUGGUAACGCGUCACCCUCCUAAGGAGAAGACUGCGGGUUCGAGUCCCGUACGGAACG,0.563

row,Variant,yeast fitness
1,GCUCCGUUGGCGUAAUGGUAACGCGUCCCCCUCCUAAGGAGAAGACUGCGGGUUCGAGUCCCGUACGGAACG,0.912
2,GGUCCGUUGGCGUUAUGGUAACGCGUCUCCCUCCUAAGGAGAAGACUGCGGGUUCGAGUCCCGUACGGAACG,0.502
3,GGUCCGUUGGCGUAAUGGUCACGCGUCUCCCUCCUAAAGAGAAGAAUGCGGGUUCGAGUCCCGUACGGAACG,≤ 0.5
4,GCUCCGUUGGCGUAAUGGAAACGCGUCUCCCUCCUAAGGAGAAGACUGCGGGUUCGAGUCCCGUACGGAACG,0.845
5,GGUCCGUUGGCGUAAUGGUCACGCGUCUCCCUCCUAAAGAGAAGACUGCGGGUUCGAGUCCCGUACGGAACG,≤ 0.5
6,GCUCCGUUGGCGCAAUGGUAACGCGUCUCCCUCCUAAGGAGAAGACUGCGGGUUCGAGUCCCGUACGGAACG,0.991
7,GCUCCGUUGGCGUAAUGGUAACGCGUCCCCCUCCUAUGGAGAAGACUGCGGGAUCGAGUCCCGUACGGAACG,0.547
8,GCUCCGUUGGCGUAAUGGUAACGCGUCGCCCUCCUAAGGAGAUGACUGCGGGUUCCUGUCCCGUACAGAACG,≤ 0.5
9,GCUCCGUUGGCGUAAUGGUAACGCGCCUCCCUCCUAAGGAGAAGACUGCGGGUUCGAGUCGCAUACGGUACG,0.56
10,GCUCCGUUGGCGUAACGGUAACGCGUGUCCCUCCUAAGGAGAAGACUGCGGGUUCGAGUCCCGUACGAAACG,≤ 0.5
11,GCUCCGAUGGCGUAAUGGUAAAGCGUCUCCCUCCUUAGGAGAAGUCUGCGGGUUCGAGUUCUGUAUGGAACG,0.541
12,GCUCCGUUGGCGUAAUGGUAACGCGUCUCCCUCCUAAGGAGAAGACUGCGGGAUCGAGUCCCGUACGGAACG,0.7
13,GCUCCGUGGGCGUAAUGGUAACGCGUCUCCCUCCUAAGGAGAAGACUGAGGGUUUGAGUCCCGUAAGGCACG,≤ 0.5
14,GCUCCGUUGGCGUAAUGGUAACGCGUCACCCUCCUAAGGAGAAGACUGCGGGUUCGAGUCCCGUACAGAACG,≤ 0.5
15,GCUCCGUUGGCGUAAAGGUAACGCGUCUCCCUCCUAAGGGGAAGACUACGGGUUCGAGUCCCGUACGGAACG,≤ 0.5
16,GCCCCGUUGGCGUAAUGGUAACGCGUCUCCCUCUUAAGGAGAAGACUGCGGGUUCGAGUCCCAUACGGAACG,≤ 0.5
17,GGUCCGUUGGCGUAAUGGUGACGCGUCUCCCUUCUAAGAAGAAGACUGCGGGUUCGAGUCCCGUGCGGAACG,≤ 0.5
18,GCUCCGUUGGCGUAAUGGUAACGCGUCUCCCUCCUAAGGAGAAGACUGCGGGUACGAGUCCCGUACGGAACG,0.612
19,GCUCCGUUGGCGUAAUGGUAACGCGUCCCCCUCUUAAGGAGAAGACUGCGGGUUCGAGUCCCGUACGGAACG,≤ 0.5
20,GCUCCGUUGGCGUAAAGGUAACGCGUCUCCCUCCUAACGAGAAGACUGCGGGUUCGAGUCCCAUACGGAACG,0.552
21,GCUCCGUUGGCGUAAUGGUAACGCGUCUCCCACCUAAGGAGAAGACUGCGGGUUCGAGUCCCGUGCGGAACG,≤ 0.5
22,GCUCCGUUGGCGUAACGGUAACGCGUGUCCCUCCUAAGGAGAAGACUGCGGGUUUGAGGCCCGUACGGAACG,≤ 0.5
23,GCUCCGUUGGCGUAAUGGUAACGCGUCUCCCUCCUAAGGAGAAGACAGCGGGUUCGAGUCCCGAACGGAACG,≤ 0.5
24,GCUCCGUUGGCGUAAGGGUAACGCGUCUCCCUCCUAAGGAGAAGACUGCGGGUUCGAGUCCCGUACGGAACG,0.96
25,GCUCCGUUGGCGGAAUGGUAAUGCGUCUCCCUCCUAAGGAGAAGACUGCGGGUUCGAGUGCCGUGCGGAACG,≤ 0.5
